Laboratory results: ChEMBL document CHEMBL3526118, “Combination of GSH trapping and time-dependent inhibition assays as a predictive method of drugs generating highly reactive metabolites” (Drug Metab Dispos, 2011)

Tests used:
[1] = Intrinsic clearance for reactive metabolites formation per mg of protein based on cytochrome P450 (unknown origin) inactivation rate by TDI assay; conditions: human
Liver microsome [2] = assay: Covalent binding in human liver microsomes measured per mg of protein using radiolabelled compound at 10 uM after 1 hr incubation by liquid scintillation counting
Liver microsome [3] = assay: Metabolic activation in human liver microsomes assessed as [3H]GSH adduct formation rate measured per mg of protein at 100 uM by [3H]GSH trapping assay
[4] = Intrinsic clearance for reactive metabolites formation assessed as summation of [3H]GSH adduct formation rate-based reactive metabolites formation and cytochrome P450 (unknown origin) inactivation rate-based reactive metabolites formation; conditions: human
CYP2D6 = CYP2D6 (Homo sapiens, UniProt P10635); assay: in vitro
CYP1A2 = molecular target: T1, CYP1A2 (Homo sapiens, UniProt P05177); assay: in vitro
T1 sequence (P05177 whole entry): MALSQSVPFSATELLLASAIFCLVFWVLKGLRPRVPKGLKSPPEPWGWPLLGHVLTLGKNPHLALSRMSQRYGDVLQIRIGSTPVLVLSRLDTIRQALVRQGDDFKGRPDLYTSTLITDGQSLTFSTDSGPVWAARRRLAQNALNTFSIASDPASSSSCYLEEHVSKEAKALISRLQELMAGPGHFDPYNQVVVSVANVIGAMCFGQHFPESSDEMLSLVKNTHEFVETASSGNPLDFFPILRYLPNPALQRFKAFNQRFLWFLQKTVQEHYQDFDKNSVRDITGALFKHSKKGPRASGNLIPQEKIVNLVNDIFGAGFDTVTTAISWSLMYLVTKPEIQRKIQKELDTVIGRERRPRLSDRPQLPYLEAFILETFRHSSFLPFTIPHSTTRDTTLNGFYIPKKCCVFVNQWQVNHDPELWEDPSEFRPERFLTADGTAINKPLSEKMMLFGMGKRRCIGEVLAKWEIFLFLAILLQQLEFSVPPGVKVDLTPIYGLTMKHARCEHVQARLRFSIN

CYP2B6 = molecular target: T2, CYP2B6 (Homo sapiens, UniProt P20813); assay: in vitro
T2 sequence (P20813 whole entry): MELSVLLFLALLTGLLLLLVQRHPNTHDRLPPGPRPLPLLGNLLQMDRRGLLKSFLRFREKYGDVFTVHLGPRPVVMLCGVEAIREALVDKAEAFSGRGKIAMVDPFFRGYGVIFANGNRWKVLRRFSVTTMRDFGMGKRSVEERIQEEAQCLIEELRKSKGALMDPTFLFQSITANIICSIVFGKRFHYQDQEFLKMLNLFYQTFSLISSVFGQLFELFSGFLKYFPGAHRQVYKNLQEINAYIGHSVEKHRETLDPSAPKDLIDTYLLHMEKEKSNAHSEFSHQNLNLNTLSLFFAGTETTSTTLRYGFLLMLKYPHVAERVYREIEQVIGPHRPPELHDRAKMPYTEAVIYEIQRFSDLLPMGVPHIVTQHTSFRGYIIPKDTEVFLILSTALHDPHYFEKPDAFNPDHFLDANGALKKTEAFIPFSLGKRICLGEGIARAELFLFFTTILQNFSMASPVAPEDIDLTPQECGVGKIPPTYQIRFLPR

CYP2C9 = CYP2C9 (Homo sapiens, UniProt P11712); assay: in vitro
CYP3A4 [5] = molecular target: T3, CYP3A4 (Homo sapiens, UniProt P08684); assay: in vitro
CYP2C19 = CYP2C19 (Homo sapiens, UniProt P33261); assay: in vitro
CYP2C8 = molecular target: T4, CYP2C8 (Homo sapiens, UniProt P10632); assay: in vitro
T4 sequence (P10632 whole entry): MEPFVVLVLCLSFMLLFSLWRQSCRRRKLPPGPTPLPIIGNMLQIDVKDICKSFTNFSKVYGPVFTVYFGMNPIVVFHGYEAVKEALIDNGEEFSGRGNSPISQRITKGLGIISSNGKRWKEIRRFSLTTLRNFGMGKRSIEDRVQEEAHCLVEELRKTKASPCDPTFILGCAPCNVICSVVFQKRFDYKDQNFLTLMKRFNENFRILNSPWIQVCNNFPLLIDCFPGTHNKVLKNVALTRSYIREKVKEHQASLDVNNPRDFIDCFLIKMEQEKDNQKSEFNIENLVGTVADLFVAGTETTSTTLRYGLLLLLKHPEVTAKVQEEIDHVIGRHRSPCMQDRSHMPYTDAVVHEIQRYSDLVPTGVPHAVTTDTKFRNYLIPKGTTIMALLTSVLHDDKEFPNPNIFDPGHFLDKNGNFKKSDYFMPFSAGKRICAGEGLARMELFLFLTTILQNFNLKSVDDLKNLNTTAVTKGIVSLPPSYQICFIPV

CYP3A4 [6] = molecular target: T3, CYP3A4; assay: Time dependent inhibition of CYP3A4 (unknown origin) at 10 uM by LC/MS system; assay type: ADME
Outline: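 CYP3A4: human liver microsomes at 0.5 mg/mL in preincubation, 0.1 M sodium phosphate, NADPH-generating system, 0 or 30 min. Ten-fold dilution into incubation with 2.5 μM midazolam (final), 10 min. Each value is relative to the matched control without inhibitor. % enzyme inactivation = 100 × [1 − %control(30 min)/%control(0 min)]; 10% threshold.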

Liver microsome [7] = conditions: human, microsomes, 100 µM

T3 sequence (P08684 whole entry): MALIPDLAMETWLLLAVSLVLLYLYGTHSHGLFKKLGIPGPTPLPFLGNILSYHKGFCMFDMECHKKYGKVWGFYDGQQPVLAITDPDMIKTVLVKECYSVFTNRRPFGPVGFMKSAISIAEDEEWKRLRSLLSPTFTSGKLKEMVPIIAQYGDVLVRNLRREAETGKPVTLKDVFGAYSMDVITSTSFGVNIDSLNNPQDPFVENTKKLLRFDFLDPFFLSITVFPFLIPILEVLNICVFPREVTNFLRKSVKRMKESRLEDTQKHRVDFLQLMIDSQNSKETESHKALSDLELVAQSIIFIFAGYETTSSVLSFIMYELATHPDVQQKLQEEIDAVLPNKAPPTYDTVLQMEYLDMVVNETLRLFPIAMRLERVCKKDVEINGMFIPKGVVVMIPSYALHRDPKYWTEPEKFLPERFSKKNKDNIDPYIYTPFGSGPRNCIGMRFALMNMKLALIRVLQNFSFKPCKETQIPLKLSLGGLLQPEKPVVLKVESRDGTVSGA
Sequence of CYP2D6 (P10635 whole entry): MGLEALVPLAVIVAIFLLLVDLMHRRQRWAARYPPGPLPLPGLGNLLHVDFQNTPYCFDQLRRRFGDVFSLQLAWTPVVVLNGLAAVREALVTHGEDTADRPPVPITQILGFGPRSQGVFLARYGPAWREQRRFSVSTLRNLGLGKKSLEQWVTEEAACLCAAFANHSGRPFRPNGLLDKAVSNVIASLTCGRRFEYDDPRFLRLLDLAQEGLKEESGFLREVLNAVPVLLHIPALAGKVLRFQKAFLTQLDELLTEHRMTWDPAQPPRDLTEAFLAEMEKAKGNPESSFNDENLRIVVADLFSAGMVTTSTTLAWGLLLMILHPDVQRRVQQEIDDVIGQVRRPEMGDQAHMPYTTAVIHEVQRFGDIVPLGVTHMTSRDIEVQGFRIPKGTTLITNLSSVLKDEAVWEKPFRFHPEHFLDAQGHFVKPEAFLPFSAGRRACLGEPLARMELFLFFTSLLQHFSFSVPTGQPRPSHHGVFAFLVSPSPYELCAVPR
Sequence of CYP2C19 (P33261 whole entry): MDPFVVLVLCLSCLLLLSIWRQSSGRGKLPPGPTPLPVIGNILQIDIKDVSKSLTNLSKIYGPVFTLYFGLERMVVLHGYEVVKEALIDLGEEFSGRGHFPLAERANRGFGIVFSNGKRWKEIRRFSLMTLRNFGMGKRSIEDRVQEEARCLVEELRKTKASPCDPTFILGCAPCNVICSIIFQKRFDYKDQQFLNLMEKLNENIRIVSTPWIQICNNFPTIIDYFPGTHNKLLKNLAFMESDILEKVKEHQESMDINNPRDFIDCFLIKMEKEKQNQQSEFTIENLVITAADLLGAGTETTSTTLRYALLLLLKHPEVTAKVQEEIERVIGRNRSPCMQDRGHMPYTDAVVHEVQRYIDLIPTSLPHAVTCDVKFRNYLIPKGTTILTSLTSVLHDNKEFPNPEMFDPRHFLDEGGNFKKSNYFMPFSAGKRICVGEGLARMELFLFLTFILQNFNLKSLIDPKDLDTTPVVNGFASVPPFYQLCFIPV
Sequence of CYP2C9 (P11712 whole entry): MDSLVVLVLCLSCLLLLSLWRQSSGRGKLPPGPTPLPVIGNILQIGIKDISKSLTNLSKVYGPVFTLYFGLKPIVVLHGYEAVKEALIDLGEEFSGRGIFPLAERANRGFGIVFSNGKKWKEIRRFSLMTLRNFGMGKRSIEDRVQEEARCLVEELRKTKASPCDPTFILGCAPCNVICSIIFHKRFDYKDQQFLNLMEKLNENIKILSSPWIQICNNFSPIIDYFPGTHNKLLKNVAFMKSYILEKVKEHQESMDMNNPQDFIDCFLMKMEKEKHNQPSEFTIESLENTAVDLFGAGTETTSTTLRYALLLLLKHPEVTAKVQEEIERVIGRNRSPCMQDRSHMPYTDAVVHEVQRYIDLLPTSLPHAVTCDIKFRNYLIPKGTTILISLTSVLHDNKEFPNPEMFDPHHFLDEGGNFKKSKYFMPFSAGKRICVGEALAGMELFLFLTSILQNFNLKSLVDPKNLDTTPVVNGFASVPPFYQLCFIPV

SMILES	clearance [1] [µL/min/mg]	PB (Liver microsome [2]) [pmol]	Drug metabolism (Liver microsome [3])	clearance [4] [µL/min/mg]	inhibition at 100 µM (CYP2D6) [%]	inhibition at 100 µM (CYP1A2) [%]	inhibition at 100 µM (CYP2B6) [%]	inhibition at 100 µM (CYP2C9) [%]	inhibition at 100 µM (CYP3A4 [5]) [%]	inhibition at 100 µM (CYP2C19; human liver microsomes) [%]	inhibition at 100 µM (CYP2C8) [%]	inhibition at 100 µM (CYP2C19; microsomes) [%]	inhibition at 10 µM (CYP3A4 [6]) [%]	CLH (Liver microsome [7]) [µL/min/mg]
CC(C)c1nc(CN(C)C(=O)N[C@H](C(=O)N[C@@H](Cc2ccccc2)C[C@H](O)[C@H](Cc2ccccc2)NC(=O)OCc2cncs2)C(C)C)cs1 [RITONAVIR]	3.55	253.3	metabolite_not_detected	3.55	–	–	–	–	–	–	–	–	–	–
CC[C@H]1OC(=O)[C@H](C)[C@@H](O[C@H]2C[C@@](C)(OC)[C@@H](O)[C@H](C)O2)[C@H](C)[C@@H](O[C@@H]2O[C@H](C)C[C@H](N(C)C)[C@H]2O)[C@](C)(O)C[C@@H](C)C(=O)[C@H](C)[C@@H](O)[C@]1(C)O [ERYTHROMYCIN]	0.021	57.1	metabolite_not_detected	0.021	< 10	< 10	< 10	< 10	45	< 10	< 10	–	–	–
CC[C@H](C)C(=O)O[C@H]1C[C@H](O)C=C2C=C[C@H](C)[C@H](CC[C@@H](O)C[C@@H](O)CC(=O)O)[C@H]21 [PRAVASTATIN]	–	3.7	metabolite_not_detected	–	< 10	< 10	< 10	< 10	< 10	–	< 10	< 10	–	–
CC(=O)Nc1ccc(O)cc1 [ACETAMINOPHEN]	–	–	–	–	< 10	< 10	< 10	< 10	–	–	< 10	–	< 10	–
CCCc1nc(C(C)(C)O)c(C(=O)O)n1Cc1ccc(-c2ccccc2-c2nnn[nH]2)cc1 [OLMESARTAN]	–	3.4	metabolite_not_detected	–	< 10	< 10	< 10	< 10	< 10	< 10	< 10	–	–	–
O=C(O)Cc1ccccc1Nc1c(Cl)cccc1Cl [DICLOFENAC]	–	–	1 pmol/min	0.01	< 10	< 10	< 10	< 10	< 10	–	< 10	< 10	–	0.01
CC(C)NCC(O)COc1cccc2ccccc12 (centres undefined) [PROPRANOLOL]	0.004	–	–	0.031	< 10	25	< 10	< 10	< 10	–	< 10	< 10	–	–
CC(=O)CC(c1ccccc1)c1c(O)c2ccccc2oc1=O (centres undefined) [WARFARIN]	0.003	15.9	metabolite_not_detected	0.003	< 10	19	< 10	< 10	< 10	< 10	< 10	–	–	–
